Measurements: ChEMBL document CHEMBL1275328, “Targeting the polyamine transport system with benzazepine- and azepine-polyamine conjugates” (J Med Chem, 2010)
Structures can show the parent of a compound that is named as a salt. The source made the active and inactive calls. The rule behind the calls is not given here.

How the values were obtained:
[1] = Cytostatic toxicity against mouse L1210 cells expressing polyamine transport system assessed as cell viability at 100 uM after 48 hrs by trypan blue assay; type: ADME, cell-based
Outline: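 L1210 cells exposed 48 h to 100 μM compound, viability scored by Trypan blue exclusion.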

[2] = Inhibition of [14C]spermidine uptake at polyamine transport system in mouse L1210 cells after 10 mins; type: cell-based
Outline: (§1)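 2 × 10^6 L1210 cells in 0.6 mL HBSS/20 mM HEPES, 10 min uptake at 37 °C of 1 μM [14C]spermidine with increasing competitor concentrations. IC50 obtained by iterative sigmoidal curve fitting, Ki by Cheng-Prusoff. Spermidine Km from Lineweaver-Burke analysis of uptake at rising labelled substrate. Mean ± SD, three determinations.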

L1210 [3] = experiment: Drug uptake in mouse L1210 cells expressing polyamine transport system in presence of ornithine decarboxylase inhibitor DFMO after 48 hrs by HPLC; conditions: l1210, 48 h
CHO = experiment: Drug uptake in CHO cells expressing polyamine transport system after 24 hrs by HPLC; type: ADME, cell-based, Cricetulus griseus; conditions: chinese hamster
Outline: (§2)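 Compound given at 0.1 to 100 μM for 24 h exposure; medium RPMI 1640/10% FCS with 2 mM aminoguanidine. CHO cells seeded at 2 × 10^5 cells/mL and dosed 24 h after seeding. L1210 cells seeded at 4 × 10^4 cells/mL and dosed at seeding. Cells washed thrice in cold 0.14 M NaCl, sonicated in 0.2 N HClO4. Extracts analysed by ion-pair C18 HPLC with post-column OPA/N-acetylcysteine fluorescence (ex 345, em 455 nm). Protein measured on pellet.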

[4] = Cytostatic toxicity against mouse L1210 cells expressing polyamine transport system assessed as reduction in cell growth at 10 uM after 48 hrs by MTT assay; type: ADME, cell-based
Outline: (§3)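 L1210 cells seeded at 5 × 10^4 cells/mL in RPMI 1640 with 10% FCS and 2 mM aminoguanidine, 37 °C, 5% CO2. Compound added at seeding, 48 h exposure. Growth read as MTT formazan absorbance at 540 nm. Growth taken relative to untreated control cells. Means of three or more experiments.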

L1210 [5] = experiment: Drug uptake in mouse L1210 cells expressing polyamine transport system after 24 hrs by HPLC; type: ADME, cell-based; conditions: l1210, 24 h; outline: as §2
L1210 [6] = experiment: Ratio of spermidine Km to compound Ki for polyamine transport system in mouse L1210 cells; type: cell-based; outline: as §1
L1210 [7] = experiment: Ratio of drug uptake in mouse L1210 cells at 10 uM in presence of 5 mM ornithine decarboxylase inhibitor DFMO to drug uptake in mouse L1210 cells at 10 uM after 48 hrs by HPLC; type: ADME, cell-based; conditions: l1210, 48 h
Outline: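 L1210 cells seeded at 4 × 10^4 cells/mL and given 10 μM conjugate at seeding, ±5 mM DFMO, medium containing 2 mM aminoguanidine. Harvest at 48 h, washed in cold 0.14 M NaCl, perchloric extract. Intracellular conjugate measured by ion-pair HPLC with OPA fluorescence. Ratio is DFMO/control accumulation. Mean ± SD of three determinations; Student's t test.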

L1210 [8] = experiment: Cytostatic toxicity against mouse L1210 cells expressing polyamine transport system after 48 hrs by MTT assay; type: ADME, cell-based; conditions: l1210, 48 h; outline: as §3
L1210 [9] = experiment: Inhibition of reversion of DFMO-induced cytostatic effect against mouse L1210 cells expressing polyamine transport system at 20 uM pretreated with 20 uM spermidine for 24 hrs after DFMO addition measured after 48 hrs by MTT assay; type: functional, cell-based
Outline: (§4)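 L1210 cells seeded in 5 mM DFMO. After 24 h, free putrescine, spermidine or spermine added with or without 20 μM test compound. Growth measured by MTT assay 48 h later.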

L1210 [10] = experiment: Cytostatic toxicity against mouse L1210 cells expressing polyamine transport system assessed as effect on cell growth upto 20 uM after 48 hrs by MTT assay; type: ADME, cell-based; conditions: l1210, 48 h; outline: as §3
L1210 [11] = experiment: Inhibition of reversion of DFMO-induced cytostatic effect against mouse L1210 cells expressing polyamine transport system at 20 uM pretreated with 1 uM spermine for 24 hrs after DFMO addition measured after 48 hrs by MTT assay; type: functional, cell-based; outline: as §4
L1210 [12] = experiment: Inhibition of reversion of DFMO-induced cytostatic effect against mouse L1210 cells expressing polyamine transport system at 20 uM pretreated with 100 uM putrescine for 24 hrs after DFMO addition measured after 48 hrs by MTT assay; type: functional, cell-based; outline: as §4

Drug uptake (CHO)	Drug uptake (L1210 [5])	Compound	Ki [2] [µM]	Ratio (L1210 [6])	further results
Dose-dependent effect	Dose-dependent effect	Cl.NCCCCNCCCCNC1=NCCCCC1	5.47	0.43	viability at 48 h, 100 µM [1]: > 95%; Drug uptake (L1210 [3]): Active; inhibition at 48 h, 10 µM [4]: 65%
		NCCCNCCCNCCCNC1=Nc2ccccc2CCC1	0.88	2.69	
		NCCCCCCCCNC1=NCCCCC1	183	0.013	
		NCCCCN [PUTRESCINE DIHYDROCHLORIDE]	208	0.011	
Dose-dependent effect	Dose-dependent effect	Cl.NCCCNCCCCNCCCNC1=NCCCCC1	0.35	6.77	Drug uptake (L1210 [3]): Active
		NCCCNC[C@@H](O)[C@@H](O)CNCCCNC1=Nc2ccccc2CCC1	2.25	1.05	
		NCCCCCCCCN	24.1	0.098	
		NCCCCNCCCCNCCCCNC1=Nc2ccccc2CCC1	0.2	11.9	
Dose-dependent effect	Dose-dependent effect	Cl.NCCCNCCCNC1=NCCCCC1	161	0.015	Drug uptake (L1210 [3]): Active
		NCCCNCCCN [NORSPERMIDINE TRIHYDROCHLORIDE]	5.12	0.46	
Dose-dependent effect	Dose-dependent effect	Cl.NCCCNCCCCNCCCNC1=Nc2ccccc2CCC1	0.15	15.8	Drug uptake (L1210 [3]): Active
		NCCCCNCCCCN [HOMOSPERMIDINE]	2.3	1.03	
Dose-dependent effect	Dose-dependent effect	Cl.NCCCCNCCCNC1=Nc2ccccc2CCC1	4.4	0.54	
Dose-dependent effect	Dose-dependent effect	Cl.NCCCCNCCCNC1=NCCCCC1	14.6	0.16	viability at 48 h, 100 µM [1]: > 95%; Ratio (L1210 [7]): 4; Drug uptake (L1210 [3]): Active; inhibition at 48 h, 10 µM [4]: 30%
Dose-dependent effect	Dose-dependent effect	Cl.NCCCNCCCCNC1=NCCCCC1	44.7	0.053	Drug uptake (L1210 [3]): Active
Dose-dependent effect	Dose-dependent effect	Cl.Cl.NCCCCNC1=NCCCCC1	763	0.003	Drug uptake (L1210 [3]): Active
		NCCCNCCCCNCCCN	1.34	1.77	
		Cl.NCCCNCCCCNCCCNC1=Nc2ccc(N)cc2CCC1	0.19	12.5	Activity (L1210 [8]): Toxic
		COc1ccc2c(c1)CCCC(NCCCNCCCCNCCCN)=N2.Cl	0.23	10.3	Activity (L1210 [8]): Toxic
		NCCCNC[C@@H](O)[C@@H](O)CNCCCN	5.27	0.45	
		NCCCCNCCCCNCCCCN [HOMOSPERMINE]	0.73	3.25	
		NCCCNCCCNCCCN [NORSPERMINE]	1.51	1.57	
		Cl.NCCCNCCCCNCCCNC1=Nc2ccc([N+](=O)[O-])cc2CCC1	0.12	19.8	inhibition (L1210 [9]): Active; Activity (L1210 [10]): Non-toxic; inhibition (L1210 [11]): Active; inhibition (L1210 [12]): Active
		Cl.NCCCNCCCCNCCCNC1=Nc2ccc(Br)cc2CCC1	0.14	16.9	Activity (L1210 [8]): Toxic
Dose-dependent effect	Dose-dependent effect	Cl.NCCCCCNCCCNC1=NCCCCC1	45.9	0.051	Drug uptake (L1210 [3]): Active
		NCCCCCCCCNC1=Nc2ccccc2CCC1	126	0.019	
		NCCCCCNCCCN	8.03	0.29	
Dose-dependent effect	Dose-dependent effect	Cl.Cl.NCCCCNC1=Nc2ccccc2CCC1	35.1	0.067	
